Measurements from ChEMBL document CHEMBL3865853, “Synthesis and Bioevaluation of 3,6-Diaryl-[1,2,4]triazolo[4,3-b] Pyridazines as Antitubulin Agents” (ACS Med Chem Lett, 2016).
The source made the active and inactive calls. The rule behind the calls is not given here.

Experiments:
[1] = Cytotoxicity against human A549 cells assessed as reduction in cell viability after 24 hrs by MTT assay; type: functional, cell-based; conditions: A549, 24 h
Summary of the method: (§1)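 MTT viability assay on A549, HT-1080 and SGC-7901 cells; IC50 as concentration giving 50% inhibition; each experiment run in triplicate.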

[2] = Cytotoxicity against human SGC7901 cells assessed as reduction in cell viability after 24 hrs by MTT assay; type: functional, cell-based; conditions: SGC-7901, 24 h; summary of the method: as §1
[3] = Cytotoxicity against human HT1080 cells assessed as reduction in cell viability after 24 hrs by MTT assay; type: functional, cell-based; conditions: HT-1080, 24 h; summary of the method: as §1
A549 = test: Inhibition of alpha-tubulin polymerization in human A549 cells assessed as destruction of tubulin network at 2 times IC50 after 12 hrs by DAPI/FITC-dual staining based fluorescence microscopic analysis; type: cell-based
Summary of the method: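 Indirect immunofluorescence of microtubule network in cultured A549 cells after treatment at 2-fold IC50 concentrations; DMSO-treated cells as vehicle control.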

[4] = (§2) Inhibition of pig brain tubulin polymerization measured at 1 min intervals for 90 mins by spectrophotometric analysis; set-up: species or system Sus scrofa
Summary of the method: (§3)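 Purified tubulin incubated at room temperature with test agent (0.33–10 μM range used), paclitaxel 5.0 μM, or DMSO vehicle; polymerization followed, IC50 derived; mean ± SD of three experiments in triplicate.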

Sus scrofa = organism: Sus scrofa; test: as §2; summary of the method: as §3
[5] = Cell cycle arrest in human A549 cells assessed as accumulation in G2/M phase at 0.016 uM by propidium iodide-staining based FACS analysis; type: functional; conditions: TDE = time-dependent effect
[6] = Cell cycle arrest in human A549 cells assessed as accumulation in G2/M phase after 12 hrs by propidium iodide-staining based FACS analysis; type: functional
[7] = Cell cycle arrest in human A549 cells assessed as accumulation in G2/M phase at 0.018 uM by propidium iodide-staining based FACS analysis; type: functional

In the case of `COc1cc(-c2nnc3ccc(-c4ccc(C(F)(F)F)cc4)nn23)cc(OC)c1OC`, the IC50 [1] is reported as 10400 nM, the IC50 [2] is reported as 2210 nM and the IC50 [3] is reported as 1860 nM.

`COc1ccc(-c2ccc3nnc(-c4cc(OC)c(OC)c(OC)c4)n3n2)cc1` showed an IC50 [1] of 51 nM, an IC50 [2] of 260 nM and an IC50 [3] of 17 nM.

`COc1cc(-c2nnc3ccc(-c4ccc(N)cc4)nn23)cc(OC)c1OC` gave an IC50 [1] of 2350 nM, an IC50 [2] of 1230 nM and an IC50 [3] of 1620 nM.

`COc1cc(-c2nnc3ccc(-c4ccc(Br)cc4)nn23)cc(OC)c1OC` showed an IC50 [1] of 780 nM, an IC50 [2] of 1280 nM and an IC50 [3] of 150 nM.

`COc1cc(-c2nnc3ccc(-c4ccc(Cl)cc4)nn23)cc(OC)c1OC` showed an IC50 [1] of 51 nM, an IC50 [2] of 25 nM and an IC50 [3] of 450 nM.

Work on `COc1ccc(-c2ccc3nnc(-c4ccc(OC)c(OC)c4OC)n3n2)cc1` yielded an IC50 [1] of 6980 nM, an IC50 [2] of 420 nM and an IC50 [3] of 5570 nM.

`COc1cc(-c2nnc3ccc(-c4cccc([N+](=O)[O-])c4)nn23)cc(OC)c1OC` gave an IC50 [1] of 90500 nM, an IC50 [2] of 86400 nM and an IC50 [3] of 50000 nM.

Work on `COc1cc(-c2nnc3ccc(-c4ccc(SC)cc4)nn23)cc(OC)c1OC` yielded an IC50 [1] of 280 nM, an IC50 [2] of 98 nM and an IC50 [3] of 73 nM.

For `COc1cc(-c2nnc3ccc(-c4ccc(C)cc4)nn23)cc(OC)c1OC`, the IC50 [1] was 23 nM, the IC50 [2] was 16 nM and the IC50 [3] was 140 nM.

Molecule `COc1cc(-c2nnc3ccc(-c4ccc(F)cc4)nn23)cc(OC)c1OC` has an IC50 [1] of 2180 nM, an IC50 [2] of 2020 nM and an IC50 [3] of 21 nM.

In the case of `COc1cc(-c2nnc3ccc(-c4ccc([N+](=O)[O-])cc4)nn23)cc(OC)c1OC`, the IC50 [1] is reported as 3850 nM, the IC50 [2] is reported as 2380 nM and the IC50 [3] is reported as 4940 nM.

With `COc1cc(-c2nnc3ccc(-c4ccc(C#N)cc4)nn23)cc(OC)c1OC` the IC50 [1] was 51600 nM, the IC50 [2] was 30900 nM and the IC50 [3] was 33500 nM.

For `COc1ccc(-c2ccc3nnc(-c4cc(OC)c(OC)c(OC)c4)n3n2)cc1N`, the inhibition (A549) was “Active”, the IC50 [1] was 8 nM and the IC50 [4] was 1800 nM. For the same molecule, the inhibition (Sus scrofa) was “Dose-dependent effect”, the IC50 [2] was 14 nM and the Activity [5] was “Tde”. For the same molecule, the Activity [6] was “Dose-dependent effect” and the IC50 [3] was 12 nM.

Work on `COc1ccc(-c2ccc3nnc(-c4ccc(OC)c(OC)c4OC)n3n2)cc1N` yielded an IC50 [1] of 2620 nM, an IC50 [2] of 910 nM and an IC50 [3] of 920 nM.

`COc1cc(-c2nnc3ccc(-c4cccc(N)c4)nn23)cc(OC)c1OC` showed an IC50 [1] of 2980 nM, an IC50 [2] of 980 nM and an IC50 [3] of 390 nM.

`COc1ccc(-c2nnc3ccc(-c4ccc(C)cc4)nn23)c(OC)c1OC` showed an IC50 [1] of 10400 nM, an IC50 [2] of 4530 nM and an IC50 [3] of 170 nM.

Molecule `COc1ccc(-c2ccc3nnc(-c4ccc(OC)c(OC)c4OC)n3n2)cc1[N+](=O)[O-]` has an IC50 [1] of 11400 nM, an IC50 [2] of 9140 nM and an IC50 [3] of 18200 nM.

Molecule `COc1ccc(-c2ccc3nnc(-c4cc(OC)c(OC)c(OC)c4)n3n2)cc1F` has an IC50 [1] of 4230 nM, an IC50 [2] of 4170 nM and an IC50 [3] of 1690 nM.

`COc1cc(-c2nnc3ccc(-c4cccc(Cl)c4)nn23)cc(OC)c1OC` gave an IC50 [1] of 47900 nM, an IC50 [2] of 63100 nM and an IC50 [3] of 60500 nM.

`COc1cc(-c2nnc3ccc(-c4cccc(Br)c4)nn23)cc(OC)c1OC` showed an IC50 [1] of 52200 nM, an IC50 [2] of 59000 nM and an IC50 [3] of 54500 nM.

In the case of `COc1ccc(/C=C\c2cc(OC)c(OC)c(OC)c2)cc1O` [COMBRETASTATIN A4], the inhibition (A549) is reported as “Active”, the IC50 [1] is reported as 9 nM and the inhibition (Sus scrofa) is reported as “Dose-dependent effect”. The IC50 [2] was 12 nM, the Activity [7] was “Active” and the IC50 [3] was 9 nM.

In the case of `COc1ccc(-c2ccc3nnc(-c4cc(OC)c(OC)c(OC)c4)n3n2)cc1[N+](=O)[O-]`, the IC50 [1] is reported as 4570 nM, the IC50 [2] is reported as 2280 nM and the IC50 [3] is reported as 6850 nM.
